Source: PubChem (Johns Hopkins Ion Channel Center)
A selection: hits, their analogues and other compounds. The true share with any hit is near 3.5%.
MrgX1 ag = agonists of human MrgX1 receptor, primary screen, HEK293 cells, Fluo-4 calcium flux; Mas-related G-protein coupled receptor member X1 (Homo sapiens), Q96LB2; Fluo-4 calcium fluorescence, agonist mode; hits give high values; B-score at 10 µM; 310,000 compounds, 0.44% hits; AID 588627, 2011;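 active = calcium response B-score plate-corrected fluorescence ratio at least 3 library SD, with starting fluorescence B-score inside 5 SD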
Target sequence (Q96LB2 whole entry, looked up): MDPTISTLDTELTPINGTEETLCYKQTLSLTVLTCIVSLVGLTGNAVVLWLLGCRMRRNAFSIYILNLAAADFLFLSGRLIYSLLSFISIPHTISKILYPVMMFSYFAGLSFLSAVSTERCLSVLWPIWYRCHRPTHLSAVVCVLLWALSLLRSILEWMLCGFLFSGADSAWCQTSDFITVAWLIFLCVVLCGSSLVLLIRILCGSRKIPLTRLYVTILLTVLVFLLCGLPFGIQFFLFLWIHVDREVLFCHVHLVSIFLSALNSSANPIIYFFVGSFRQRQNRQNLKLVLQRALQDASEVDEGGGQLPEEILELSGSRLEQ
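Test system: HEK293 cells stably expressing human MrgX1 receptor; Input: fifteen thousand cells per well; Dosing: compound delivered in addition one of three; Schedule: overnight seeding, then 1 h dark dye loading; Technique: Fluo-4 NW calcium fluorescence; Measure: B-scored fluorescence response ratio; Controls: positive and negative controls per plate.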
MrgX1 antag = antagonists of human MrgX1 receptor, primary screen, HEK293 cells, Fluo-4 calcium flux | BAM8-22 antagonism; hits give low values | B-score at 10 µM | 310,000 compounds, 1.3% hits;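 active = calcium-response B-score plate-corrected more than 3 library SD below zero, starting fluorescence within 5 deviations, no agonist response on first addition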;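 also: peak minus trough fluorescence over baseline after final BAM8-22 challenge near maximal dose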
RGS4 pot = RGS4 potentiators or activators, primary screen, cell-based, HEK293 M3R inducible RGS4, calcium flux; carbachol calcium flux Fluo4; hits give low values; B-score at 10 µM; 310,000 compounds, 0.92% hits;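 active = B-score of the integrated calcium signal more than 4 SD below the library mean, with starting fluorescence not abnormally high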;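 also: negative B-score means reduced calcium response which marks RGS4 activation or potentiation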
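System: HEK293 FlpIn-TREx cells, stable M3R, doxycycline-inducible RGS4. Timing: overnight RGS4 induction, 30 min dye load 37 °C, 20 min compound RT. Also added: carbachol, ECmax concentration. Measured by: Fluo4 fluorescence kinetic imaging of calcium. Evaluation: integrated calcium ratio converted to B score.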
RGS4 inh = RGS4 inhibitors, primary screen, cell-based, HEK293 M3R inducible RGS4, calcium flux; Regulator of G-protein signaling 4 (Homo sapiens), P49798; Fluo-4 calcium flux; hits give high values; triggered by carbachol at its EC20; B-score at 10 µM; 310,000 compounds, 0.45% hits; AID 463165, 2010;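 active = B-score, a plate-corrected calcium signal, over three deviations above library mean, with baseline fluorescence within five deviations of library mean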;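 also: RGS4 expression induced by doxycycline in cells with stable M3 receptor; B-score is computed from the integrated fluorescence ratio over baseline after carbachol; higher B-score means a larger calcium signal and so more RGS4 inhibition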
Target sequence (P49798 whole entry, looked up): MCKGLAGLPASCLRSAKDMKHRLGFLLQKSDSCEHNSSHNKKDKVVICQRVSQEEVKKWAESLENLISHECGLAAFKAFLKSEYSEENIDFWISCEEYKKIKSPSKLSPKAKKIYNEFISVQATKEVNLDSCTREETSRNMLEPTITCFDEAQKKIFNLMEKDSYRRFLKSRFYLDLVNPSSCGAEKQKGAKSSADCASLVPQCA
MrgX1 allo act = positive allosteric modulators of MrgX1, primary screen, HEK293 cells, Fluo-4 calcium flux; Mas-related G-protein coupled receptor member X1 (Homo sapiens), Q96LB2; FDSS; hits give high values; B-score at 10 µM; 310,000 compounds, 0.63% hits; AID 588675, 2011;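 active = plate-corrected calcium response at least 3 library SD above typical, normal starting fluorescence, not activating the receptor alone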;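 also: compound read alongside a low EC10 to EC30 dose of BAM8-22 agonist; peak minus trough fluorescence over baseline measured at the second addition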
Numbers without * were called inactive.

Cc1cccc2cc(CN(Cc3nnnn3Cc3ccco3)C3CCCC3)c3nnnn3c12 was read as MrgX1 ag inactive, MrgX1 antag inactive, RGS4 pot inactive, RGS4 inh inactive and MrgX1 allo act inactive.
For C=CCn1c(-c2ccc([N+](=O)[O-])cc2)n[nH]c1=S the results were MrgX1 ag inactive, MrgX1 antag inactive, RGS4 pot -7.7*, RGS4 inh inactive and MrgX1 allo act inactive.
For COc1cccc(/C=N/Nc2nc3ccccc3n3cnnc23)c1 the results were MrgX1 ag inactive, MrgX1 antag inactive, RGS4 pot inactive, RGS4 inh inactive and MrgX1 allo act inactive.
Screening O=C(NCc1ccc2c(c1)OCO2)C(=O)NCC1OCCCN1S(=O)(=O)c1cc(F)ccc1F (centres undefined) returned MrgX1 ag inactive, MrgX1 antag inactive, RGS4 pot inactive, RGS4 inh inactive and MrgX1 allo act inactive.
CCCCOC(=O)c1ccc(NC(=O)Nc2ccc(OC)c(OC)c2)cc1 was read as MrgX1 ag inactive, MrgX1 antag inactive, RGS4 pot -7*, RGS4 inh inactive and MrgX1 allo act inactive.
`COc1ccc(CN(CCC(c2ccccc2)c2ccco2)C(=O)c2ccco2)cc1` (centres undefined) gave MrgX1 ag inactive, MrgX1 antag inactive, RGS4 pot -8.2*, RGS4 inh inactive and MrgX1 allo act inactive.
`CCCn1c2ccccc2c2nnc(SCCN3CCOCC3)nc21` gave MrgX1 ag inactive, MrgX1 antag inactive, RGS4 pot inactive, RGS4 inh inactive and MrgX1 allo act inactive.
CCOC(=O)C(NC(=O)c1ccccc1)(Nc1cc(C)on1)C(F)(F)F (centres undefined) was read as MrgX1 ag inactive, MrgX1 antag inactive, RGS4 pot inactive, RGS4 inh inactive and MrgX1 allo act inactive.
CCCCc1cc(=O)oc2cc(O)cc(O)c12 was read as MrgX1 ag 33*, MrgX1 antag inactive, RGS4 pot inactive, RGS4 inh inactive and MrgX1 allo act inactive.
Screening COc1ccc(N=c2oc3ccccc3cc2C(=O)Nc2ccccn2)cc1OC returned MrgX1 ag inactive, MrgX1 antag inactive, RGS4 pot inactive, RGS4 inh inactive and MrgX1 allo act inactive.
CN(C)S(=O)(=O)c1cccc(NC(=S)NN=C(Cc2ccccc2)Cc2ccccc2)c1 was read as MrgX1 ag inactive, MrgX1 antag inactive, RGS4 pot inactive, RGS4 inh inactive and MrgX1 allo act inactive.
COc1cccc(-c2nc(CS(=O)(=O)CC(=O)NCCN3CCOCC3)c(C)o2)c1 was read as MrgX1 ag inactive, MrgX1 antag inactive, RGS4 pot inactive, RGS4 inh inactive and MrgX1 allo act inactive.
For O=C(CN(C(=O)c1csnn1)c1cccc2ccccc12)NC1CCCC1 the results were MrgX1 ag inactive, MrgX1 antag inactive, RGS4 pot inactive, RGS4 inh inactive and MrgX1 allo act inactive.
`CCCOC(=O)CCCCC1SCC(NC(=O)OC)C1NC(=O)OC` (centres undefined) gave MrgX1 ag inactive, MrgX1 antag -8.1*, RGS4 pot inactive, RGS4 inh inactive and MrgX1 allo act inactive.
For Cc1ccc(S(=O)(=O)N2CCN(C)CC2)cc1[N+](=O)[O-] the results were MrgX1 ag inactive, MrgX1 antag -4.9*, RGS4 pot inactive, RGS4 inh inactive and MrgX1 allo act inactive.
N#C/C(=C\C=C\c1ccccc1[N+](=O)[O-])C(=O)NC1CCCCC1 was read as MrgX1 ag inactive, MrgX1 antag inactive, RGS4 pot inactive, RGS4 inh inactive and MrgX1 allo act 14*.
Screening COc1ccccc1NC(=O)CCCC(=O)OCC(F)(F)C(F)F returned MrgX1 ag inactive, MrgX1 antag -6.2*, RGS4 pot inactive, RGS4 inh inactive and MrgX1 allo act inactive.
Screening O=C(Nc1ncccc1O)C1CCN(S(=O)(=O)c2ccc3ccccc3c2)CC1 returned MrgX1 ag inactive, MrgX1 antag inactive, RGS4 pot inactive, RGS4 inh inactive and MrgX1 allo act inactive.
Screening O=C(O)c1ccc(CNC(=O)c2ccccc2NC(=O)c2ccc([N+](=O)[O-])cc2)cc1 returned MrgX1 ag inactive, MrgX1 antag -4.9*, RGS4 pot inactive, RGS4 inh inactive and MrgX1 allo act inactive.
`O=C(NNC(=O)c1ccccc1Cl)c1cc2cc(OC(F)(F)F)ccc2[nH]1` gave MrgX1 ag inactive, MrgX1 antag inactive, RGS4 pot inactive, RGS4 inh inactive and MrgX1 allo act 7.5*.
For Cc1ccccc1OCCNc1cc(N2CCNCC2)ccc1[N+](=O)[O-] the results were MrgX1 ag 27*, MrgX1 antag inactive, RGS4 pot inactive, RGS4 inh 5.1* and MrgX1 allo act inactive.
For CC(C)Oc1ccc(Cn2c(-c3ccco3)n[nH]c2=S)cc1 the results were MrgX1 ag inactive, MrgX1 antag inactive, RGS4 pot -7.3*, RGS4 inh inactive and MrgX1 allo act inactive.
CCN(CC)CCn1c(SCC(=O)Nc2cccc(OC)c2)nc2c(sc3ccccc32)c1=O was read as MrgX1 ag inactive, MrgX1 antag inactive, RGS4 pot inactive, RGS4 inh inactive and MrgX1 allo act inactive.
Screening Cc1c(CCO)c(=O)[nH]n1S(=O)(=O)c1ccc([N+](=O)[O-])cc1 returned MrgX1 ag inactive, MrgX1 antag inactive, RGS4 pot inactive, RGS4 inh inactive and MrgX1 allo act inactive.
Cn1c(Cn2c(C(F)(F)F)nc3ccccc32)nc2ccccc21 was read as MrgX1 ag inactive, MrgX1 antag -4.9*, RGS4 pot inactive, RGS4 inh inactive and MrgX1 allo act inactive.
For CCCC[n+]1c2ccccc2cc2ccccc21 the results were MrgX1 ag 32*, MrgX1 antag inactive, RGS4 pot inactive, RGS4 inh inactive and MrgX1 allo act inactive.
Screening COc1cc2c(cc1OC)C(c1ccccc1F)NCC2 (centres undefined) returned MrgX1 ag inactive, MrgX1 antag inactive, RGS4 pot inactive, RGS4 inh inactive and MrgX1 allo act inactive.
`Cc1ccc(C)c(C(=O)Cn2c(NCCO)nc3ccccc32)c1` gave MrgX1 ag inactive, MrgX1 antag inactive, RGS4 pot inactive, RGS4 inh inactive and MrgX1 allo act inactive.
For COc1cc(CNC(C)(C)CO)ccc1OCC(=O)NC(C)(C)C the results were MrgX1 ag inactive, MrgX1 antag inactive, RGS4 pot inactive, RGS4 inh inactive and MrgX1 allo act inactive.
